An excerpt weighted towards active compounds, which were near 4.5% of everything screened.
TAAR1 ag: human TAAR1 agonism; Q96RJ0; CHO RD-HGA16 TAAR1, Fluo-8 calcium fluorescence; vehicle wells 0%, saturating PEA agonist 100%; activation, % at 3 µM; 360,000 tested, 0.99% active; AID 624467;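 active = activation above the mean activation of all test compounds in the run plus 3 SD, cut at about 38% in these data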
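Assay system: CHO-derived RD-HGA16 cells with stable Gα16 and human TAAR1; timing: 17-24 h seeding, 75 min 37 °C dye, 30 min RT; read-out: % activation from peak over basal fluorescence ratio, DMSO-to-PEA scaled; measured by: kinetic Fluo-8 calcium fluorescence; benchmarks: low control DMSO, high control PEA (EC100); doses: 3 µM single concentration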
OX1R antag-1: human HCRTR1 antagonism; O43613; CHO/OX1R cells, Fluo-8 calcium fluorescence, orexin A; inhibition, % at 5 µM; 330,000 tested, 0.43% active; AID 434989;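 active = inhibition above its plate's threshold, mean inhibition of all tested compounds on the plate plus 3 SD, cut at about 37% in these data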;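 note: 0% = orexin A challenge wells and 100% = SB-334867-A antagonist wells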
Target sequence (O43613 whole entry, looked up): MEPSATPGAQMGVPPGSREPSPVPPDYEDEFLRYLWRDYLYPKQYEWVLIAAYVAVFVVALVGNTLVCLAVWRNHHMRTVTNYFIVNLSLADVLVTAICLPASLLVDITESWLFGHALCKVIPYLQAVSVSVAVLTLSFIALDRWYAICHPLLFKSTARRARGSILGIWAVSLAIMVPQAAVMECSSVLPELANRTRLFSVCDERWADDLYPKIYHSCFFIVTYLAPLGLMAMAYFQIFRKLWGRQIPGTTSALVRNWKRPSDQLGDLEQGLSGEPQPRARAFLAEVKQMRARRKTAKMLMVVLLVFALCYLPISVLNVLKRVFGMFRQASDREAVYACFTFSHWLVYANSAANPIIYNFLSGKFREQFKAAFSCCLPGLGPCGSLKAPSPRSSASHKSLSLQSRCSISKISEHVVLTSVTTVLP
OX1R antag-2: antagonists of human orexin 1 receptor (OX1R); OX1R-expressing cells, FRET antagonist read-out; inhibition, % at 6.6 µM; 330,000 tested, 1.8% active; AID 485270; in the data active = inhibition mostly above about 38%, no sharp cut-off; inactive = mostly below about 40%;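 note: 0% = agonist challenge alone and 100% = reference antagonist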
GPR7 antag: human neuropeptides B/W receptor 1 antagonism; AID 1861; inhibition, % at 4.4 µM; GPR7-expressing cells, fluorescence antagonist assay; 290,000 tested, 1.1% active; in the data active = inhibition above about 16%, passing the limit was not always enough;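 note: cells stimulated with the agonist NPW; 0% = agonist with vehicle and 100% = vehicle without agonist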
Target sequence (P48145 whole entry, looked up): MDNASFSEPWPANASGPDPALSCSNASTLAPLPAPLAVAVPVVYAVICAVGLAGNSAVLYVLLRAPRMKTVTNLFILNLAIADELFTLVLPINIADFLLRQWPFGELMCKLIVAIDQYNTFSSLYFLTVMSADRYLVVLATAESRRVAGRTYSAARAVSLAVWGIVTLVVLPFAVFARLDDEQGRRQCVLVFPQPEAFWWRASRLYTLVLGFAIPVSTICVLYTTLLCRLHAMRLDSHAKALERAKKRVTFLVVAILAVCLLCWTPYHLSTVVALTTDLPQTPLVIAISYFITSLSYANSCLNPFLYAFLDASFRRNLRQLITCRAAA
CHO parental Ca: signal in parental CHO cells, OX1R antagonist counter-screen | parental CHO-K1, ATP-induced calcium, Fluo-8 fluorescence | inhibition, % at 5.6 µM | 330,000 tested, 0.63% active | AID 463079;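 active = inhibition above that plate's mean sample inhibition plus 3 SD, cut at about 26% in these data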;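 note: 0% = ATP-challenged DMSO wells and 100% = DMSO wells without ATP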
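Test system: untransfected parental CHO cell line; also added: ATP stimulus; dosing: 5.6 µM, single dose; signal: calcium-sensitive Fluo-8 fluorescence; measure: percent inhibition of ATP-evoked calcium rise, normalized to controls; benchmarks: low control ATP plus DMSO, high control DMSO only; replication: one well per compound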
TAAR1 antag: human TAAR1 antagonism; Q96RJ0; CHO RD-HGA16 TAAR1, Fluo-8 calcium fluorescence, antagonist; inhibition, % at 3 µM; 360,000 tested, 1.5% active; AID 624466;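 active = inhibition above a per-plate cutoff, the mean inhibition of test compounds on that plate plus 3 SD, cut at about 49% in these data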;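 note: 0% = DMSO plus EC80 beta-PEA response and 100% = DMSO alone without agonist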
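Material: CHO RD-HGA16 cells bearing hTAAR1; compound dosing: one-point dosing, 3 µM nominal final; schedule: dye loading 75 min at 37 °C, then 30 min room temperature; measured by: calcium fluorescence with Fluo-8; control set: vehicle and agonist controls; replication: n of 1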
TAAR1 ag conf: confirmation of human TAAR1 agonists. AID 651783. 2,400 tested, 82% active. activation, % at 3 µM. shares compounds with TAAR1 ag. CHO RD-HGA16 TAAR1, Fluo-8 calcium fluorescence; scaled: DMSO 0%, maximal phenethylamine 100%;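 active = activation above a cutoff set at the run's mean compound activation plus 3 SD, cut at about 39% in these data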
Ga16 ag counter: nonselective agonism, TAAR1 counter-screen. shares compounds with TAAR1 ag. CHO-Ga16 parental, Fluo-8 calcium fluorescence; normalized to maximal ATP response, DMSO zero. activation, % at 3 µM. 2,400 tested, 50% active. AID 651787;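 active = activation above the run cutoff, the mean activation over all tested wells plus 3 SD, cut at about 12% in these data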;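 note: 0% = DMSO wells and 100% = maximal ATP response on the peak over basal ratio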
TAAR1 desens: TAAR1 response desensitization, agonist counter-screen; 2,400 tested, 46% active; inhibition, % at 3 µM; CHO RD-HGA16 hTAAR1, Fluo-8 calcium, beta-PEA response inhibition; shares compounds with TAAR1 ag; AID 651951;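 active = inhibition above the run cutoff, the mean inhibition of all test compounds plus 3 SD, cut at about 49% in these data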;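 note: beta-PEA stimulus applied at its EC80; loss of beta-PEA calcium signal after compound pretreatment read as receptor desensitization; 0% = DMSO with beta-PEA at EC80 and 100% = DMSO alone without agonist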
Ga16 nonsel ant: nonselective Ga16 antagonism, counter-screen | shares compounds with TAAR1 ag | CHO-Ga16 ATP-induced calcium, Fluo-8 fluorescence | inhibition, % at 3 µM | 2,400 tested, 39% active;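 active = inhibition above the plate's mean compound inhibition plus 3 SD, computed per plate, cut at about 22% in these data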;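 note: 0% = EC80 ATP with DMSO and 100% = DMSO wells without ATP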
* hit, by the source's call; . = not tested or not shown.

SMILES	TAAR1 ag	OX1R antag-1	OX1R antag-2	GPR7 antag	CHO parental Ca	TAAR1 antag	TAAR1 ag conf	Ga16 ag counter	TAAR1 desens	Ga16 nonsel ant
COc1ccccc1NC(=O)/C=C/c1ccc2c(c1)OCO2	1	-13	27	12	-15	-11	.	.	.	.
COc1cc(CC(=O)Nc2cccc(S(=O)(=O)N(C)c3ccccc3)c2)cc(OC)c1OC	6	21	9	.	3	26	.	.	.	.
COc1ccc(CC(=O)Nc2nc(OCC(F)(F)F)cnc2-c2ccc(Cl)cc2Cl)cc1	-2	.	.	.	.	-30	.	.	.	.
Cc1cc2c(cc1C)-n1nnnc1C(N1CCCNCC1)C(=O)N2 (stereo not drawn)	2	.	.	.	.	1	.	.	.	.
COc1cccc(-c2cc3nc(-c4ccccc4)cc(N4CCN(C(=O)c5ccoc5)CC4)n3n2)c1	0	.	.	.	.	40	.	.	.	.
CCc1nc2c(OCc3ccc(C#N)cc3)cccn2c1N(C)C(=O)c1cccs1	-1	.	.	.	.	-22	.	.	.	.
N#C/C(=C\c1ccc(N2CCOCC2)o1)c1nc2ccccc2[nH]1	92*	-3	32	12	7	27	76*	101*	58*	52*
CCOc1ccc(/C(O)=C2\C(=O)C(=O)N(c3ccccn3)C2c2ccccc2F)c(C)c1 (stereo not drawn)	3	.	.	.	.	-31	.	.	.	.
Cn1cc(CN2CCc3ccccc3C2)c2ccccc21	67*	-28	13	1	-10	21	85*	1	41	4
O=C(COC(=O)c1cc2ccccc2cc1O)NCc1ccccc1	87*	14	11	.	11	83*	2	29*	6	22*
Cc1cc(C)c2c(=O)n(CC(=O)Nc3ccc(Br)c(C)c3)sc2n1	86*	-5	15	-6	-2	53*	100*	68*	71*	64*
CCC(=O)c1ccc(OCC(=O)OCC(=O)Nc2cccc(S(=O)(=O)N3CCOCC3)c2)cc1	8	.	.	.	.	28	.	.	.	.
CCCCCn1c(C)c(CC(=O)Nc2ccc(Oc3cccnc3)c(C)c2)c2ccccc21	-2	.	.	.	.	9	.	.	.	.
O=C(CCS(=O)(=O)c1ccc2c(c1)NC(=O)CS2)NCCc1ccccc1	68*	-19	4	1	-17	26	68*	0	35	11
O=c1c2ccccc2nnn1CSc1ccccc1F	60*	-17	17	-4	-10	45	6	2	3	12
O=C(O)c1ccc(N/N=C/C=C/c2ccccc2)cc1	57*	-8	3	-5	-9	4	30	12*	16	17
COc1ccc(C(=O)N2CCOCC2c2cc(C(=O)NCc3ccccc3)no2)cc1 (stereo not drawn)	3	.	.	.	.	-22	.	.	.	.
Cc1ccc(C(=O)NNC(=S)NC(=O)c2ccc(Cl)cc2Cl)cc1	172*	57*	1	14	45*	108*	161*	123*	107*	101*
C[C@H]1CN([C@@H](C)CO)C(=O)CCCn2nncc2CO[C@@H]1CN(C)C(=O)Nc1ccccc1F	3	.	.	.	.	-14	.	.	.	.
Cc1cccc(NC(=O)N2CCc3ccccc3C2)c1C	80*	.	.	-10	.	52*	80*	1	29	-4
O=C(NCC1CCN(C(=O)C(=O)c2cccs2)CC1)c1cccnc1	1	.	.	.	.	2	.	.	.	.
O=C1c2ccccc2/C(=C\c2ccc3[nH]ccc3c2)N1c1ccccc1	7	17	6	.	-14	27	.	.	.	.
CN(C)CC(=O)Nc1ccc2c(c1)[C@H]1C[C@H](CC(=O)NCc3ccc4c(c3)OCO4)O[C@H](CO)[C@H]1O2	3	.	.	.	.	-31	.	.	.	.
N#CCc1ccc(NS(=O)(=O)c2ccc(C3CCCCC3)cc2)cc1	51*	13	17	-4	68*	51*	51*	24*	42	34*
Oc1cccc(Nc2c3ccccc3nc3ccccc23)c1	-2	-8	21	-7	1	9	.	.	.	.
SMILES	TAAR1 ag	OX1R antag-1	OX1R antag-2	GPR7 antag	CHO parental Ca	TAAR1 antag	TAAR1 ag conf	Ga16 ag counter	TAAR1 desens	Ga16 nonsel ant
Cc1ccc(-c2nnc(N3CCN(c4ccccn4)CC3)c3ccccc23)cc1	8	-23	11	-1	14	42	.	.	.	.
Cc1ccccc1CCN(C(=O)c1csnn1)C(C(=O)NC1CCCC1)c1ccco1 (stereo not drawn)	46*	-18	40	6	-17	2	70*	2	31	14
Cc1cc(C(=O)Nc2cccc(O)c2)c(C)o1	50*	17	1	-14	0	0	50*	17*	3	5
CCCCNC(=O)C1(C)CCCCN1C(=O)c1ccc(OC)c(C(F)(F)F)c1 (stereo not drawn)	4	.	.	.	.	-21	.	.	.	.
O=C(NCCc1ccccc1)/C(=C\c1ccc([N+](=O)[O-])cc1)NC(=O)c1ccc(Br)cc1	56*	8	10	-7	3	-15	36	0	-3	9
Cc1cc(Cl)c(OCCCNC2CCCC2)c(Br)c1	58*	-29	2	1	2	-3	28	11	5	13
CCCNC(=O)C1(C)CCN(C(=O)COc2ccc(C(C)(C)C)cc2)C1 (stereo not drawn)	2	.	.	.	.	11	.	.	.	.
CCCCc1c(-c2ccccc2Br)ncn1CCc1ccccc1OC	70*	.	.	.	.	83*	73*	7	82*	39*
O=C(NCc1ccccc1)[C@@H]1CCCN1C(=O)[C@H]1CCCN1C(=O)c1ccc(F)c(F)c1	0	.	.	.	.	-26	.	.	.	.
Nc1nonc1-n1nnc(C(=O)N/N=C/c2ccccn2)c1-c1ccccc1	7	.	.	-12	.	-14	.	.	.	.
CCCCNc1ccc2c3c(cccc13)C(=O)N(CCCC)C2=O	498*	.	.	37*	.	108*	182*	288*	90*	95*
CC(=O)Nc1ccc2c(c1)Cc1cc(N3C(=O)C=CC3=O)ccc1-2	59*	.	.	.	.	52*	34	29*	48	54*
CCN=C1NN=C(c2cc(C)n(CCc3ccccc3)c2C)CS1	82*	.	.	-6	.	63*	101*	4	93*	5
